Assay outcomes from PubChem BioAssay.
A selection: hits, their analogues and other compounds. The true share with any hit is near 12%.
CHOP inh: inhibitors of CHOP promoter induction, primary screen, cell-based, unfolded protein response, luciferase reporter; AID 2732, 2010; CHO-K1 CHOP-promoter luciferase, tunicamycin-induced, 15-18 h; 220,000 compounds, 3.8% hits; inhibition, % at 10 µM;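 active = compounds that reduced the stress-induced luciferase reporter signal by more than about 70% of percent inhibition, limit read from the data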;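 also: 0% = tunicamycin plus vehicle and 100% = wells without tunicamycin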
bCat nuc transl: modulators of beta-catenin nuclear translocation, primary screen, imaging, HeLa cells, immunofluorescence, high-content | nuclear translocation activity, % at 5 µM | 190,000 compounds, 0.3% hits | AID 1665, 2009;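 active = nuclear translocation activity above 50% at 5 µM, with a well cell count of 50 or more; inconclusive = wells under 50 cells across six images, flagged as toxic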;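 also: per-cell ratio of nuclear to cytoplasmic median beta-catenin stain intensity; plate controls were DMSO negative control for no effect and GSK-3 inhibitor IX positive control for full effect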
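System: HeLa cells, endogenous beta-catenin; compound dosing: 5 µM primary single dose, 0.1% DMSO, 0.02–20 µM confirmation series; incubation: 24 h compound exposure at 37°C, 5% CO2; signal: beta-catenin immunofluorescence imaging with DAPI; evaluation: % activation, nuclear-to-cytoplasmic median beta-catenin signal ratio per cell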
MT stabilizer: microtubule stabilizers in HeLa cells, primary screen, imaging, high-content imaging; HeLa tubulin immunostaining HCS, 24 h; share of cells brighter than vehicle mean+2SD; % tubulin-high responders, % at 10 µM; 200,000 compounds, 0.83% hits; AID 2205, 2009;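 active = plate Z-score above 3 for both tubulin-high and condensed-nucleus cell shares, with cell loss under 80%, at 10 µM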;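 also: anti alpha tubulin signal scored within the nucleus-defined area of each cell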
Autophagy mod: autophagy modulators in MEF cells, primary screen, imaging, high-content, MEF GFP-LC3. AID 463193, 2010. MEF GFP-LC3 puncta imaging; test concentration mostly 10 µM. 190,000 compounds, 0.98% hits. calls only at 10 µM (by protocol);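 active = percentage of spot-positive cells more than 3 SD above its plate mean, without a fluorescence outlier flag or 80% toxicity; inconclusive = no clear call, values can overlap the other calls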;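 also: spot-positive cell cutoff set from DMSO-treated cells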
L major viab: Leishmania major promastigote growth inhibition, primary screen; Leishmania major promastigotes, resazurin fluorescence viability; inhibition, % at 10 µM; 200,000 compounds, 9% hits; AID 1063, 2008; in the data active = inhibition above about 50%;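 also: promastigotes grown with compound for 44 hours at 28 °C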
Dynein transport: inhibitors of GR-EGFP nuclear translocation, primary screen, dynein cargo transport inhibitor project, imaging, high-content, 3617.4 mouse cells; test concentration mostly 20 µM; stimulated with dexamethasone, 1 µM; stronger effect = lower value; z-score, hits read low; 220,000 compounds, 0.47% hits; AID 1381, 2008;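 active = plate z-score of nuclear minus cytoplasmic receptor signal below a set negative limit, without overly bright fluorescence or cell loss, cut at about -3.5 in these data, passing the limit was not always enough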;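 also: z-score of nuclear minus cytoplasmic ring GR-EGFP intensity difference per well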
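Buffer or medium: tet-free medium with charcoal-stripped serum / Also added: dexamethasone agonist, 1.0 µM final, for 30 min / Timing: induction 48 h, compound 1 h, agonist 30 min / Measured by: high-content fluorescence imaging after fixation / Read-out: nuclear-to-cytoplasmic GR-EGFP distribution per well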
Dynein inh conf: dynein cargo transport inhibitors, GR-EGFP translocation, confirmation, imaging, high-content imaging, GR-EGFP cells. AID 463116, 2010. shares compounds with Dynein transport. 3617.4 GR-EGFP nuclear translocation imaging, dexamethasone-induced. calls only at 20 µM. 1,000 compounds, 69% hits;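 active = inhibition of receptor movement into the nucleus at or above a set limit in both runs, with normal cell brightness and cell count; inconclusive = limit reached in only one run, brightness and count normal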;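 also: dexamethasone at 1 µM final in well for 30 min; nuclear minus cytoplasmic GR-EGFP mean intensity difference in channel 2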
* hit, by the source's call.

How did CC(/C=N/n1c(COc2ccccc2)n[nH]c1=S)=C\c1ccco1 do in these assays?
CHOP inh: -1; bCat nuc transl: 0; Dynein transport: -4*; Dynein inh conf: inactive

Results for COc1ccc(/C=C\c2nc(=O)c3ccccc3o2)cc1 ?
CHOP inh: -30; bCat nuc transl: 21; MT stabilizer: 3; Autophagy mod: inactive; L major viab: 84*; Dynein transport: -3.6*; Dynein inh conf: active

How did CCOC(=O)c1c(N2C(=O)C3C4C=CC(C4)C3C2=O)sc2c1CCC(C)C2 (stereo unspecified) do in these assays?
CHOP inh: 55; bCat nuc transl: 0; MT stabilizer: 5; Autophagy mod: inactive; L major viab: 2; Dynein transport: 0.9

How did Cc1ccc(NC(=O)c2cc(N3C(=O)C=CC3=O)ccc2N2CCOCC2)cc1 do in these assays?
CHOP inh: 109*; bCat nuc transl: -2; MT stabilizer: 3; Autophagy mod: inactive; L major viab: -5; Dynein transport: -4.9*; Dynein inh conf: active

Results for c1ccc(C2OCC3(CO2)COC(c2ccccc2)OC3)cc1 (stereo unspecified) ?
CHOP inh: 2; bCat nuc transl: 0; MT stabilizer: 1; Autophagy mod: inactive; L major viab: -5; Dynein transport: -0.15

Results for CS(=O)(=O)N1N=C(c2ccccc2)CC1c1ccc2c(c1)OCO2 (stereo unspecified) ?
CHOP inh: -8; bCat nuc transl: 0; MT stabilizer: 6; Autophagy mod: inactive; L major viab: -6; Dynein transport: -7.8; Dynein inh conf: inactive

How did CCOC(=O)C1=C(O)c2ccccc2C(=O)/C1=C\c1ccc(CC)cc1 do in these assays?
CHOP inh: 87*; bCat nuc transl: 2; MT stabilizer: 3; Autophagy mod: inactive; L major viab: -5; Dynein transport: -4.7; Dynein inh conf: inactive

Results for COc1ccc(OC)c(CN2CCC(C(=O)N3CCN(c4ccccc4F)CC3)CC2)c1 ?
CHOP inh: -27; bCat nuc transl: -2; MT stabilizer: 1; Autophagy mod: inactive; L major viab: -13; Dynein transport: -0.66

What do the screens show for `Cc1ccc(/C=N/NC(=O)c2cc3c(ccc4ccccc43)o2)cc1[N+](=O)[O-]`?
CHOP inh: -45; bCat nuc transl: 0; MT stabilizer: 2; Autophagy mod: inactive; L major viab: 5; Dynein transport: -0.29

How did CC(NCC(O)COCCC12CC3CC(CC(C3)C1)C2)c1ccccc1 (stereo unspecified) do in these assays?
CHOP inh: 58; bCat nuc transl: 6; MT stabilizer: 61; Autophagy mod: inactive; L major viab: 100*; Dynein transport: -5.2*; Dynein inh conf: inactive

What do the screens show for `O=C(c1ccco1)N1CCN(c2ccc(Cl)c(Cl)c2)CC1`?
MT stabilizer: 2; Autophagy mod: inactive; L major viab: 18; Dynein transport: 0.49

Results for N#CC1=C(N)OC2=C(CC/C2=C\c2ccccc2)C1c1ccccc1 (stereo unspecified) ?
CHOP inh: 58; bCat nuc transl: 2; MT stabilizer: 3; Autophagy mod: inactive; L major viab: 101*; Dynein transport: -4.3; Dynein inh conf: active

What do the screens show for `COC(=O)c1cc(NC(=O)c2cccc(Cl)c2)c(=O)oc1/C=C/Nc1cc(C)cc(C)c1`?
CHOP inh: 18; bCat nuc transl: 0; MT stabilizer: 5; Autophagy mod: active; L major viab: 1; Dynein transport: -7.5; Dynein inh conf: active

What do the screens show for `Cc1ccc2[nH]c(=O)c(CN(CCCO)S(=O)(=O)c3c(C)ccc4nsnc34)cc2c1`?
CHOP inh: 10; bCat nuc transl: 0; MT stabilizer: 3; Autophagy mod: inactive; L major viab: 34; Dynein transport: -5.9*; Dynein inh conf: inactive

What do the screens show for `O=C(O)Cc1ccc(NC(=O)c2cccc(NC(=O)c3ccco3)c2)cc1`?
CHOP inh: 23; bCat nuc transl: -2; MT stabilizer: 4; Autophagy mod: inactive; L major viab: -4; Dynein transport: -0.84

Results for O=S(=O)(c1ccc(Oc2ccc(Cl)cc2)c(S(=O)(=O)N2CCCCC2)c1)N1CCCCC1 ?
CHOP inh: -10; bCat nuc transl: 2; MT stabilizer: 4; Autophagy mod: inactive; L major viab: 2; Dynein transport: -1

Results for CN1N=C2c3ccccc3CCCC2C1c1ccc(F)cc1 (stereo unspecified) ?
CHOP inh: -20; bCat nuc transl: 2; Dynein transport: 0.44

What do the screens show for `CCOC(=O)/C(=C\C=C1/Sc2cc(OCC)c(OCC)cc2N1CC)C(C)=O`?
CHOP inh: 36; bCat nuc transl: 12; MT stabilizer: 80; Autophagy mod: active; L major viab: 34; Dynein transport: -3.7; Dynein inh conf: inactive

How did CCCCCn1c(=O)c2ccccc2n2c(CCl)nnc12 do in these assays?
CHOP inh: -86; bCat nuc transl: 3; MT stabilizer: 2; Autophagy mod: inactive; L major viab: 87*; Dynein transport: -6.5*; Dynein inh conf: active

How did O=C(Nc1ccc(N2CCOCC2)c(Cl)c1)c1ccc([N+](=O)[O-])o1 do in these assays?
CHOP inh: -50; bCat nuc transl: 1; MT stabilizer: 6; Autophagy mod: inactive; L major viab: 100*; Dynein transport: -4.5*; Dynein inh conf: active

What do the screens show for `CCc1ccccc1N(CC)C(=O)CCc1nc(-c2ccc(C)cc2)no1`?
CHOP inh: 60; bCat nuc transl: -3; MT stabilizer: 2; Autophagy mod: inactive; L major viab: 20; Dynein transport: -0.76

How did CCCc1ccc(/C=C2\C(=O)c3ccccc3C(O)=C2C(=O)OCC)cc1 do in these assays?
CHOP inh: 86*; bCat nuc transl: 0; MT stabilizer: 5; Autophagy mod: inactive; L major viab: -7; Dynein transport: -3.5*; Dynein inh conf: inconclusive

How did Cc1ccc(NC(=O)c2ccc3ncsc3c2)cc1S(=O)(=O)N(C)C do in these assays?
CHOP inh: 7; bCat nuc transl: 0; Dynein transport: -0.38

Results for O=C(CS(=O)c1ccc(C(F)(F)F)cc1[N+](=O)[O-])Oc1ccccc1 (stereo unspecified) ?
CHOP inh: 88*; MT stabilizer: 3; Autophagy mod: inactive; L major viab: -5; Dynein transport: -3.9*; Dynein inh conf: active

What do the screens show for `O=C(CSc1ccccc1)N1CCN(c2ccccn2)CC1`?
CHOP inh: 2; bCat nuc transl: -1; MT stabilizer: 2; Autophagy mod: inactive; L major viab: -5; Dynein transport: 0.61
